Test results taken from ChEMBL document CHEMBL5058577, “EUbOPEN Chemogenomics Library 2 (Multiplex)” (2022).

Tested on: HEK-293T
Assay: Multiplex assay against HEK293T
Assay type: toxicity, cell-based
Settings: human
In short: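 Hoechst33342, BioTracker Green Microtubule Cytoskeleton Dye, MitoTracker Red and Annexin V Alexa Fluor 680 were added to live cells at seeding, and imaging on a CQ1 microscope at 37°C and 5% CO2 followed compound addition. Gating by CellPathfinder machine learning separated cells into Hoechst high-intensity objects or normal cells, then normal cells into healthy, pyknosed or fragmented nuclei, then pyknosed cells into mitotic or apoptotic. Per cents of healthy-nucleus cells are reported for the tubulin, mitochondrial-mass and membrane-permeability phenotypes.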

[1] = 12 h, 1 µM, compound concentration 1 uM, replicate 1
[2] = 12 h, 1 µM, compound concentration 1 uM, replicate 2
[3] = 12 h, 10 µM, compound concentration 10 uM, replicate 1
[4] = 12 h, 10 µM, compound concentration 10 uM, replicate 2
[5] = 24 h, 1 µM, compound concentration 1 uM, replicate 1
[6] = 24 h, 1 µM, compound concentration 1 uM, replicate 2
[7] = 24 h, 10 µM, compound concentration 10 uM, replicate 1
[8] = 24 h, 10 µM, compound concentration 10 uM, replicate 2
[9] = 48 h, 1 µM, compound concentration 1 uM, replicate 1
[10] = 48 h, 1 µM, compound concentration 1 uM, replicate 2
[11] = 48 h, 10 µM, compound concentration 10 uM, replicate 1
[12] = 48 h, 10 µM, compound concentration 10 uM, replicate 2

N#Cc1c(N)nc(SCc2csc(-c3ccc(Cl)cc3)n2)c(C#N)c1-c1ccc(OCCO)cc1 [CAPADENOSON]
Population Apoptotic (%) [1]: 36%
Population Fragmented Nuclei (%) [1]: 6%
Population Healthy Nuclei (%) [1]: 79%
Population Hoechst High Intensity Objects (%) [1]: 8%
Population Membrane Permeable-Phenotype (%) [1]: 0%
Population Mitochondria Different-Phenotype (%) [1]: 59%
Population Mitotic Cells (%) [1]: 63%
Population Normal (%) [1]: 91%
Population Pyknosed Nuclei (%) [1]: 13%
Population Tubulin-Different-Phenotype (%) [1]: 44%
Total Cell Count [1]: 373
Population Apoptotic (%) [2]: 54%
Population Healthy Nuclei (%) [2]: 80%
Population Hoechst High Intensity Objects (%) [2]: 4%
Population Mitochondria Different-Phenotype (%) [2]: 60%
Population Mitotic Cells (%) [2]: 45%
Population Normal (%) [2]: 95%
Population Pyknosed Nuclei (%) [2]: 12%
Population Tubulin-Different-Phenotype (%) [2]: 34%
Total Cell Count [2]: 375
Population Apoptotic (%) [3]: 57%
Population Fragmented Nuclei (%) [3]: 7%
Population Healthy Nuclei (%) [3]: 75%
Population Hoechst High Intensity Objects (%) [3]: 12%
Population Membrane Permeable-Phenotype (%) [3]: 0%
Population Mitochondria Different-Phenotype (%) [3]: 82%
Population Mitotic Cells (%) [3]: 42%
Population Normal (%) [3]: 87%
Population Pyknosed Nuclei (%) [3]: 17%
Population Tubulin-Different-Phenotype (%) [3]: 62%
Total Cell Count [3]: 307
Population Apoptotic (%) [4]: 70%
Population Fragmented Nuclei (%) [4]: 6%
Population Healthy Nuclei (%) [4]: 73%
Population Hoechst High Intensity Objects (%) [4]: 14%
Population Membrane Permeable-Phenotype (%) [4]: 1%
Population Mitochondria Different-Phenotype (%) [4]: 85%
Population Mitotic Cells (%) [4]: 29%
Population Normal (%) [4]: 85%
Population Pyknosed Nuclei (%) [4]: 20%
Population Tubulin-Different-Phenotype (%) [4]: 63%
Total Cell Count [4]: 388
Population Apoptotic (%) [5]: 36%
Population Fragmented Nuclei (%) [5]: 5%
Population Healthy Nuclei (%) [5]: 76%
Population Hoechst High Intensity Objects (%) [5]: 6%
Population Membrane Permeable-Phenotype (%) [5]: 2%
Population Mitochondria Different-Phenotype (%) [5]: 38%
Population Mitotic Cells (%) [5]: 63%
Population Normal (%) [5]: 93%
Population Pyknosed Nuclei (%) [5]: 17%
Population Tubulin-Different-Phenotype (%) [5]: 34%
Total Cell Count [5]: 450
Population Apoptotic (%) [6]: 37%
Population Fragmented Nuclei (%) [6]: 7%
Population Healthy Nuclei (%) [6]: 79%
Population Hoechst High Intensity Objects (%) [6]: 4%
Population Membrane Permeable-Phenotype (%) [6]: 0%
Population Mitochondria Different-Phenotype (%) [6]: 44%
Population Mitotic Cells (%) [6]: 62%
Population Normal (%) [6]: 95%
Population Pyknosed Nuclei (%) [6]: 12%
Population Tubulin-Different-Phenotype (%) [6]: 23%
Total Cell Count [6]: 456
Population Apoptotic (%) [7]: 65%
Population Fragmented Nuclei (%) [7]: 8%
Population Healthy Nuclei (%) [7]: 68%
Population Hoechst High Intensity Objects (%) [7]: 14%
Population Membrane Permeable-Phenotype (%) [7]: 0%
Population Mitochondria Different-Phenotype (%) [7]: 94%
Population Mitotic Cells (%) [7]: 34%
Population Normal (%) [7]: 85%
Population Pyknosed Nuclei (%) [7]: 22%
Population Tubulin-Different-Phenotype (%) [7]: 62%
Total Cell Count [7]: 319
Population Apoptotic (%) [8]: 73%
Population Fragmented Nuclei (%) [8]: 4%
Population Hoechst High Intensity Objects (%) [8]: 13%
Population Mitochondria Different-Phenotype (%) [8]: 89%
Population Mitotic Cells (%) [8]: 26%
Population Normal (%) [8]: 86%
Population Pyknosed Nuclei (%) [8]: 26%
Population Tubulin-Different-Phenotype (%) [8]: 61%
Total Cell Count [8]: 391
Population Apoptotic (%) [9]: 31%
Population Fragmented Nuclei (%) [9]: 10%
Population Healthy Nuclei (%) [9]: 79%
Population Hoechst High Intensity Objects (%) [9]: 4%
Population Membrane Permeable-Phenotype (%) [9]: 1%
Population Mitochondria Different-Phenotype (%) [9]: 32%
Population Mitotic Cells (%) [9]: 68%
Population Normal (%) [9]: 95%
Population Pyknosed Nuclei (%) [9]: 10%
Population Tubulin-Different-Phenotype (%) [9]: 23%
Total Cell Count [9]: 621
Population Apoptotic (%) [10]: 32%
Population Fragmented Nuclei (%) [10]: 11%
Population Healthy Nuclei (%) [10]: 80%
Population Hoechst High Intensity Objects (%) [10]: 3%
Population Membrane Permeable-Phenotype (%) [10]: 2%
Population Mitochondria Different-Phenotype (%) [10]: 23%
Population Mitotic Cells (%) [10]: 67%
Population Normal (%) [10]: 96%
Population Pyknosed Nuclei (%) [10]: 8%
Population Tubulin-Different-Phenotype (%) [10]: 18%
Total Cell Count [10]: 787
Population Apoptotic (%) [11]: 66%
Population Fragmented Nuclei (%) [11]: 11%
Population Healthy Nuclei (%) [11]: 68%
Population Hoechst High Intensity Objects (%) [11]: 12%
Population Membrane Permeable-Phenotype (%) [11]: 0%
Population Mitochondria Different-Phenotype (%) [11]: 89%
Population Mitotic Cells (%) [11]: 33%
Population Normal (%) [11]: 87%
Population Pyknosed Nuclei (%) [11]: 20%
Population Tubulin-Different-Phenotype (%) [11]: 67%
Total Cell Count [11]: 406
Population Apoptotic (%) [12]: 63%
Population Fragmented Nuclei (%) [12]: 12%
Population Healthy Nuclei (%) [12]: 73%
Population Hoechst High Intensity Objects (%) [12]: 10%
Population Mitochondria Different-Phenotype (%) [12]: 88%
Population Mitotic Cells (%) [12]: 36%
Population Normal (%) [12]: 89%
Population Pyknosed Nuclei (%) [12]: 14%
Population Tubulin-Different-Phenotype (%) [12]: 64%
Total Cell Count [12]: 423
